The source made the active and inactive calls. No cut-off for these calls is given here.
Tests used:
[1] = biological target: T1, Sodium-dependent dopamine transporter (Homo sapiens, UniProt Q01959); assay: Enhancing of [3H]WIN35,428 binding to recombinant human DAT expressed in HEK293 cell membranes at 10 uM pre-incubated for 10 mins before radioligand addition and measured 90 mins after radioligand addition by micro beta scintillation counting analysis relative to control
[2] = biological target: T2, Adenosine receptor A3 (Mus musculus) (UniProt Q61618); assay: Displacement of [125I]N6-(4-amino-3-iodobenzyl)adenosine-5'-N-methyluronamide from mouse A3AR expressed in HEK293T cells at 10 uM pre-incubated for 10 mins before radioligand addition and measured 90 mins after radioligand addition by micro beta scintillation counting analysis relative to control; format: cell-based
T2 sequence (whole entry): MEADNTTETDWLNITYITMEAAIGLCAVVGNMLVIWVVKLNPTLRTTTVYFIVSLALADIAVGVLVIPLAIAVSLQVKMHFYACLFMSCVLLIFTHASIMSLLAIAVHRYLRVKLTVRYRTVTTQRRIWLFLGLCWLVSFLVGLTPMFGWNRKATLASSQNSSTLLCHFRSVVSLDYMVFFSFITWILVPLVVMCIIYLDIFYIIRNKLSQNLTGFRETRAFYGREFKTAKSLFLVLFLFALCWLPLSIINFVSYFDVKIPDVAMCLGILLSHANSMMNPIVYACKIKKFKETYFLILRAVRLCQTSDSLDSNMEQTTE

[3] = biological target: T1, Sodium-dependent dopamine transporter; assay: Inhibition of [3H]WIN35,428 binding to recombinant human DAT expressed in HEK293 cell membranes at 10 uM pre-incubated for 10 mins before radioligand addition and measured 90 mins after radioligand addition by micro beta scintillation counting analysis relative to control
[4] = biological target: T1, Sodium-dependent dopamine transporter; assay: Enhancing of [3H]WIN35,428 binding to recombinant human DAT expressed in HEK293 cell membranes pre-incubated for 10 mins before radioligand addition and measured 90 mins after radioligand addition by micro beta scintillation counting analysis relative to control
[5] = biological target: T3, Adenosine receptor A3 (Homo sapiens, UniProt P0DMS8); assay: Displacement of [125I]N6-(4-amino-3-iodobenzyl)adenosine-5'-N-methyluronamide from human A3AR expressed in HEK293T cells pre-incubated for 10 mins before radioligand addition and measured 90 mins after radioligand addition by micro beta scintillation counting analysis relative to control; format: cell-based, HEK-293T
T3 sequence (P0DMS8 whole entry): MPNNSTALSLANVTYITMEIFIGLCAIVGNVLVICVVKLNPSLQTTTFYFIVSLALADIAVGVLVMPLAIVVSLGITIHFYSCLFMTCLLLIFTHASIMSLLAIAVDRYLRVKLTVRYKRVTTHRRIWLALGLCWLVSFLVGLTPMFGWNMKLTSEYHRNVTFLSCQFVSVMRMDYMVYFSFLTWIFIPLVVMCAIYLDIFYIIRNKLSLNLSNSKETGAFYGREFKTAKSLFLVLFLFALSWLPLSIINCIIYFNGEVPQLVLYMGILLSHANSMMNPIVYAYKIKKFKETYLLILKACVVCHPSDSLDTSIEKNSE

[6] = biological target: T1, Sodium-dependent dopamine transporter; assay: Enhancing of [3H]mazindol binding to recombinant human DAT expressed in HEK293 cell membranes preincubated for 10 mins followed by radioligand addition measured after 90 mins by micro beta scintillation counting analysis; set-up: concentration or dose not given beside the values; conditions: for EC50: read-out: EC50
Outline: (§1)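 Membranes of HEK-293 cells stably expressing hDAT, hNET or hSERT. […] Compound preincubated 10 min at room temperature, then [125I]23 (40-80 pM final) or [3H]26 (1-3 nM for DAT and NET, 10-13 nM for SERT) added. Incubated 90 min at room temperature in the dark, then filtered. EC50 or Ki; mean ± SEM.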

[7] = biological target: T4, Sodium-dependent noradrenaline transporter (Homo sapiens, UniProt P23975); assay: Enhancing of [3H]mazindol binding to recombinant human NET expressed in HEK293 cell membranes preincubated for 10 mins followed by radioligand addition measured after 90 mins by micro beta scintillation counting analysis
[8] = biological target: T5, Sodium-dependent serotonin transporter (Homo sapiens, UniProt P31645); assay: Enhancing of [125I]RTI-55 binding to recombinant human SERT expressed in HEK293 cell membranes preincubated for 10 mins followed by radioligand addition measured after 90 mins by micro beta scintillation counting analysis; conditions: for EC50: read-out: EC50
[9] = biological target: T6, Adenosine receptor A3 (Mus musculus, UniProt Q61618); assay: Displacement of [125I]N6-(4-amino-3-iodobenzyl)adenosine-5'-N-methyluronamide from mouse A3AR expressed in HEK293T cells pre-incubated for 10 mins before radioligand addition and measured 90 mins after radioligand addition by micro beta scintillation counting analysis relative to control; format: cell-based
T6 sequence (Q61618 whole entry): T2 sequence (whole entry)

[10] = biological target: T1, Sodium-dependent dopamine transporter; assay: Inhibition of recombinant human DAT expressed in HEK293 cell […] as reduction in [3H]-DA uptake incubated for 22 mins by micro beta scintillation counting analysis
[11] = biological target: T4, Sodium-dependent noradrenaline transporter; assay: Inhibition of recombinant human NET expressed in HEK293 […] assessed as reduction in [3H]-norepinephrine uptake incubated for 22 mins by micro beta scintillation counting analysis
[12] = biological target: T1, Sodium-dependent dopamine transporter; assay: Enhancing of [125I]RTI-55 binding to recombinant human DAT expressed in HEK293 cell membranes preincubated for 10 mins followed by radioligand addition measured after 90 mins by micro beta scintillation counting analysis; set-up: concentration or dose not given beside the values; conditions: for EC50: read-out: EC50; outline: as §1
[13] = biological target: T5, Sodium-dependent serotonin transporter; assay: Enhancing of [3H]mazindol binding to recombinant human SERT expressed in HEK293 cell membranes preincubated for 10 mins followed by radioligand addition measured after 90 mins by micro beta scintillation counting analysis
[14] = biological target: T4, Sodium-dependent noradrenaline transporter; assay: Enhancing of [125I]RTI-55 binding to recombinant human NET expressed in HEK293 cell membranes preincubated for 10 mins followed by radioligand addition measured after 90 mins by micro beta scintillation counting analysis; set-up: concentration or dose not given beside the values; conditions: for EC50: read-out: EC50
[15] = biological target: T7, 5-hydroxytryptamine receptor 2C (Homo sapiens, UniProt P28335); assay: Displacement of [3H]Mesulergine from human 5-HT2C receptor
T7 sequence (P28335 whole entry): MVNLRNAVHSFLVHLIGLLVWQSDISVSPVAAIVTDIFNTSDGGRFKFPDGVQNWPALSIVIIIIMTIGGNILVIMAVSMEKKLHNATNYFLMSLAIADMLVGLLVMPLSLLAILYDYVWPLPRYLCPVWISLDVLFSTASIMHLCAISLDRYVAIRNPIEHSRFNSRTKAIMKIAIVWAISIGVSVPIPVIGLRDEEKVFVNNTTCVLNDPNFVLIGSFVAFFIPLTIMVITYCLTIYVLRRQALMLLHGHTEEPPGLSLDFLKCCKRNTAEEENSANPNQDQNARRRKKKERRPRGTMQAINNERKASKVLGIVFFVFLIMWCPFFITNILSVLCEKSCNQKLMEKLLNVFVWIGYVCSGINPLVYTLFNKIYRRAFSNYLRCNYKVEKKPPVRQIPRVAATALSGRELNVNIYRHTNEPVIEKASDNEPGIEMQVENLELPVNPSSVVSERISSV

[16] = biological target: Adenosine receptor A3 (Homo sapiens) (UniProt P0DMS8); assay: Agonist activity at human A3AR assessed as inhibition of cAMP formation at 10 uM relative to adenosine-5'-Nethyluronamide
[17] = biological target: T8, Sodium-dependent dopamine transporter (Mus musculus, UniProt Q61327); assay: Inhibition of mouse DAT expressed in HEK293 cells assessed as reduction in [3H]-DA uptake; format: cell-based
[18] = biological target: T8, Sodium-dependent dopamine transporter; assay: (§2) Enhancing of [125I]RTI-55 binding to mouse DAT expressed in HEK293 cells preincubated for 10 mins followed by radioligand addition measured after 90 mins by micro beta scintillation counting analysis; format: cell-based
Outline: (§3)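 Membranes preincubated 10 min at room temperature with compound in Krebs-HEPES buffer pH 7.4, then [125I]23 at fixed 45-50 pM for 90 min in the dark, filtered. […] EC50 and % control binding; mean ± SEM.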

[19] = biological target: Sodium-dependent dopamine transporter (Mus musculus) (UniProt Q61327); assay: as §2; format: cell-based; outline: as §3
[20] = biological target: T5, Sodium-dependent serotonin transporter; assay: Inhibition of recombinant human SERT expressed in HEK293 cell […] as reduction in [3H]5-HT uptake incubated for 22 mins by micro beta scintillation counting analysis
Target sequence in this assay (P31645 whole entry): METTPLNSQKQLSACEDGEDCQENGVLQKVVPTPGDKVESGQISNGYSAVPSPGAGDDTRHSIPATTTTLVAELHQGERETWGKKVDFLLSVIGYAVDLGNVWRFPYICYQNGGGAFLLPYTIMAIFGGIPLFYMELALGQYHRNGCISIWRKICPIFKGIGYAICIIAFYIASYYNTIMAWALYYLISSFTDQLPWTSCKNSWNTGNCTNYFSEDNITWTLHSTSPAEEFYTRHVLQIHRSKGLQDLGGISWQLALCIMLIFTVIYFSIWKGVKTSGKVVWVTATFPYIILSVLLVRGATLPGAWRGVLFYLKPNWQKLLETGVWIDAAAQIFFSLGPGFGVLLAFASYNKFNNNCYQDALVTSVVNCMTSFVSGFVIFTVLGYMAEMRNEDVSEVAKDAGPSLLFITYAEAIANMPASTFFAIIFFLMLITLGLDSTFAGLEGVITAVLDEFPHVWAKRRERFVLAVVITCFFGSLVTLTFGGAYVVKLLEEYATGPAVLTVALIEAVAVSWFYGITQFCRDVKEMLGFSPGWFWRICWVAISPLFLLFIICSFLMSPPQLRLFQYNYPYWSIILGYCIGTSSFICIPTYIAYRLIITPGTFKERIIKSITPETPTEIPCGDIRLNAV

Sodium-dependent dopamine transporter (Mus musculus), sequence (Q61327 whole entry): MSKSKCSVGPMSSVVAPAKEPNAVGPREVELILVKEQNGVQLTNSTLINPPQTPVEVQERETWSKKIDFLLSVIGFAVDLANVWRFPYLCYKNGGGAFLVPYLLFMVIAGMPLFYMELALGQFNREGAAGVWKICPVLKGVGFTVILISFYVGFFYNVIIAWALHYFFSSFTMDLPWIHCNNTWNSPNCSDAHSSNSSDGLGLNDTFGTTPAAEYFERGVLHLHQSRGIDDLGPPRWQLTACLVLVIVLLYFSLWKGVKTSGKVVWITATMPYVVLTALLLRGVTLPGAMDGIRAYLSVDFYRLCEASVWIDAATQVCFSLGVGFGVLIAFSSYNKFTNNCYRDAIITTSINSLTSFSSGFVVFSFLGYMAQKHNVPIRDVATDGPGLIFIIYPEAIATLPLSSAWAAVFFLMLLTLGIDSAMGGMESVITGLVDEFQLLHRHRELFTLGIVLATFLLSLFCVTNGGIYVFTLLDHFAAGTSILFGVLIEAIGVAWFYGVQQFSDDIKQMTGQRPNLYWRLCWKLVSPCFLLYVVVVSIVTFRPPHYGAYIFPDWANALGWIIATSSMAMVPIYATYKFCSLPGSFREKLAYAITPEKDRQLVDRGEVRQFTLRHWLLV
T8 sequence (Q61327 whole entry): as above
T4 sequence (P23975 whole entry): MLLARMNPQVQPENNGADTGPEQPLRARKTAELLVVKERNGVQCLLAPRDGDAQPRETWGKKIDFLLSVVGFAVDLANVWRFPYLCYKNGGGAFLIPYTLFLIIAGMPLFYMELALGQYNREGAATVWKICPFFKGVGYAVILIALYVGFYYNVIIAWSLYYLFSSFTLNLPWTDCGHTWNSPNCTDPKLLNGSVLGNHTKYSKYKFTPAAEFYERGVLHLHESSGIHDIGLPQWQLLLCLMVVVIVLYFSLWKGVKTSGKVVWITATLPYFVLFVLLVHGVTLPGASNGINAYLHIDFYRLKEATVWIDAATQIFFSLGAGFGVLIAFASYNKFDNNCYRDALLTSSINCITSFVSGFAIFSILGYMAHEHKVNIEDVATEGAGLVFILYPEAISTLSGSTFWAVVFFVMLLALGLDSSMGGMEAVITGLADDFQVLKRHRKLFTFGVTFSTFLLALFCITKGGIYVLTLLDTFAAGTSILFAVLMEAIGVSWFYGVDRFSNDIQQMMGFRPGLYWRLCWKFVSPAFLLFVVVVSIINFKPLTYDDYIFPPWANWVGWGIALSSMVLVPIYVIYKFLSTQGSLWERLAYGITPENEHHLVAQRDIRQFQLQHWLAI
T1 sequence (Q01959 whole entry): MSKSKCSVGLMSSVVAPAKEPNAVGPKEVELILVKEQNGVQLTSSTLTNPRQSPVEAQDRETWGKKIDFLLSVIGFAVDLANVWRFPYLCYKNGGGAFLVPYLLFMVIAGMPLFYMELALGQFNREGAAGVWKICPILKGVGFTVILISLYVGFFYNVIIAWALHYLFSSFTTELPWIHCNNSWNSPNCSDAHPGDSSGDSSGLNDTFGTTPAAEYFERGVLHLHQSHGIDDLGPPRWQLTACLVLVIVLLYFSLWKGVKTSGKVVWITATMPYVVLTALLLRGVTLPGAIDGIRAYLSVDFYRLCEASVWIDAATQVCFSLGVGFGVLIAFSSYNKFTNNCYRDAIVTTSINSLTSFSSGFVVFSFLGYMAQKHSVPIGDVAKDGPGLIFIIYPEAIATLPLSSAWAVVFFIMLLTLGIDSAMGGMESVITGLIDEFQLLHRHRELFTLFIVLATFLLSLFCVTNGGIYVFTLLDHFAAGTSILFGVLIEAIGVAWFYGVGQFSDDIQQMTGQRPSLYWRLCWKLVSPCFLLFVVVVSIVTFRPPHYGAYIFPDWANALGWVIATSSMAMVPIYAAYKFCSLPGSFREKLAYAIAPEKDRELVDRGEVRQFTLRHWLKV

Activity [1]	inhibition [2] [%]	inhibition [3]	EC50 [4] [µM]	Ki [5] [µM]	SMILES	Activity [6] [%]	EC50 [6] [µM]	Activity [7]	Activity [8]	IC50 [10] [µM]	IC50 [11] [µM]	Activity [12] [%]	EC50 [12] [µM]	Activity [14] [%]	EC50 [14] [µM]	also measured
inactive	–	–	–	–	CCNc1cc(C#Cc2ccc(Cl)s2)nc2c1ncn2[C@H]1[C@H](O)[C@H](O)[C@]2(C(=O)NC)C[C@H]12	–	–	–	–	–	–	–	–	–	–	–
285%	54	inactive	1.2	0.0175	CCCCOC(=O)[C@@]12C[C@@H]1[C@@H](n1cnc3c(NC)nc(C#Cc4ccc(Cl)s4)nc31)[C@H](O)[C@@H]2O	–	–	–	–	–	–	–	–	–	–	–
426%	–	inactive	–	0.00578	CCCOC(=O)[C@@]12C[C@@H]1[C@@H](n1cnc3c(NC)nc(C#Cc4ccc(Cl)s4)nc31)[C@H](O)[C@@H]2O	347	0.535	inactive	inactive	1.14	7.9	461	0.294	302	0.98	EC50 [8]: > 10 µM; Ki [9]: 2.81 µM; EC50 [13]: > 10 µM
196%	32	inactive	–	0.0244	CNc1nc(C#Cc2ccc(Cl)s2)nc2c1ncn2[C@H]1[C@H](O)[C@H](O)[C@]2(C(=O)OCCC(C)C)C[C@H]12	–	–	–	–	–	–	–	–	–	–	–
inactive	9	–	–	–	CNc1nc(C#Cc2ccc(Cl)s2)nc2c1ncn2[C@H]1[C@H](O)[C@H](O)[C@]2(C(=O)OCCCc3ccccc3)C[C@H]12	–	–	–	–	–	–	–	–	–	–	–
50%	0	inactive	> 1	–	CNc1nc(C#Cc2ccc(Cl)s2)nc2c1ncn2[C@H]1[C@H](O)[C@H](O)[C@]2(C(=O)O)C[C@H]12	–	–	–	–	–	–	–	–	–	–	–
inactive	5	–	–	0.77	CNc1nc(C#Cc2ccc(Cl)s2)nc2c1ncn2[C@H]1[C@H](O)[C@H](O)[C@]2(C(=O)OCCC3CCCCC3)C[C@H]12	–	–	–	–	–	–	–	–	–	–	–
430%	–	inactive	0.4	0.00642	CCOC(=O)[C@@]12C[C@@H]1[C@@H](n1cnc3c(NC)nc(C#Cc4ccc(Br)s4)nc31)[C@H](O)[C@@H]2O	–	–	–	–	–	–	–	–	–	–	Ki [9]: 1.8 µM
inactive	30	36%	> 1	0.0429	CNc1nc(C#Cc2ccc(Cl)s2)nc2c1ncn2[C@H]1[C@H](O)[C@H](O)[C@]2(C(=O)OC(C)C)C[C@H]12	–	–	–	–	–	–	–	–	–	–	Ki [15]: 0.43 µM
136%	0	inactive	> 1	0.156	CNc1nc(C#Cc2ccc(Cl)s2)nc2c1ncn2[C@H]1[C@H](O)[C@H](O)[C@]2(C(=O)NCCN)C[C@H]12	–	–	–	–	–	–	–	–	–	–	–
539%	45	inactive	–	0.0145	CCOC(=O)[C@@]12C[C@@H]1[C@@H](n1cnc3c(NC)nc(C#Cc4ccc(Cl)s4)nc31)[C@H](O)[C@@H]2O	455	0.267	inactive	inactive	0.107	3.98	434	0.034	365	0.49	IC50 [17]: 1.17 µM; EC50 [8]: > 10 µM; EC50 [13]: > 10 µM; EC50 [18]: 1.07 µM; Emax [19]: 1560%
–	–	–	–	–	CNC(=O)[C@@]12C[C@@H]1[C@@H](n1cnc3c(NC)nc(C#Cc4ccc(F)c(F)c4)nc31)[C@H](O)[C@@H]2O	438	0.128	inactive	inactive	0.092	–	690	0.07	371	–	IC50 [20]: > 10 µM; EC50 [8]: > 10 µM; Activity [13]: inactive; EC50 [13]: > 10 µM

SMILES	Activity [1]	inhibition [2] [%]	inhibition [3]	EC50 [4] [µM]	Ki [5] [µM]	Activity [6] [%]	EC50 [6] [µM]	Activity [7]	Activity [8]	IC50 [10] [µM]	IC50 [11] [µM]	Activity [12] [%]	EC50 [12] [µM]	Activity [14] [%]	EC50 [14] [µM]	also measured
CNc1nc(C#Cc2ccc(Br)s2)nc2c1ncn2[C@H]1[C@H](O)[C@H](O)[C@]2(C(=O)OC)C[C@H]12	370%	57	inactive	–	0.00856	520	0.308	inactive	inactive	0.246	3.56	374	0.0535	293	0.4	EC50 [8]: > 10 µM; Ki [15]: 0.258 µM; EC50 [13]: > 10 µM
CNC(=O)[C@@]12C[C@@H]1[C@@H](n1cnc3c(NC)nc(C#Cc4ccc(Cl)s4)cc31)[C@H](O)[C@@H]2O	334%	38	inactive	–	–	405	0.55	inactive	inactive	0.163	5.06	437	0.239	318	0.74	Efficacy [16]: 116%; IC50 [17]: 4.3 µM; EC50 [18]: 2.76 µM; Emax [19]: 1000%
CNc1nc(C#Cc2ccc(Cl)s2)nc2c1ncn2[C@H]1[C@H](O)[C@H](O)[C@]2(C(=O)OC)C[C@H]12	352%	36	inactive	–	0.00538	540	0.124	inactive	inactive	0.127	3.38	458	0.035	375	0.31	Efficacy [16]: 11.6%; IC50 [17]: 0.94 µM; EC50 [18]: 0.81 µM; Emax [19]: 1440%
